Laboratory results published in ChEMBL document CHEMBL1208695, “Propenylamide and propenylsulfonamide cephalosporins as a novel class of anti-MRSA beta-lactams” (Bioorg Med Chem Lett, 2010).
Values after ≈ are worked out from the molar mass of the structure shown.

How the values were obtained:
Staphylococcus aureus [1] = assay: Antibacterial activity against Staphylococcus aureus ATCC 25923; type: functional
Staphylococcus aureus [2] = assay: Antibacterial activity against Staphylococcus aureus 887 expressing beta-lactamase; type: functional
Staphylococcus aureus [3] = assay: Antibacterial activity against beta-lactamase deficient Staphylococcus aureus COL; type: functional
Staphylococcus aureus [4] = assay: Antibacterial activity against Staphylococcus aureus COL expressing beta-lactamase; type: functional
Streptococcus pneumoniae = assay: Antibacterial activity against Streptococcus pneumoniae R6; type: functional
Escherichia coli = assay: Antibacterial activity against Escherichia coli UB1005; type: functional
Staphylococcus aureus [5] = assay: Antibacterial activity against Staphylococcus aureus COL expressing beta-lactamase in presence of Sulbactam; type: functional
[6] = Inhibition of Staphylococcus epidermidis PBP2
Procedure, shortened: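 Enzyme: purified recombinant PBP2' from Staphylococcus epidermidis, used as the inhibition target.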

Structure (SMILES) | MIC (Staphylococcus aureus [1]) | MIC (Staphylococcus aureus [2]) | MIC (Staphylococcus aureus [3]) | MIC (Staphylococcus aureus [4]) | MIC (Streptococcus pneumoniae) | MIC (Escherichia coli) | MIC (Staphylococcus aureus [5]) | IC50 [6]
CN1CCCC1C(=O)NC/C=C/C1=C(C(=O)O)N2C(=O)[C@@H](NC(=O)Cc3ccccc3)[C@H]2SC1 (stereo partly specified) | 0.25 µg/mL (≈ 0.516 µM) | 8 µg/mL (≈ 16.5 µM) | > 32 µg/mL | > 32 µg/mL | ≤ 0.06 µg/mL | > 32 µg/mL |  | 
Nc1nc(/C(=N/O)C(=O)N[C@@H]2C(=O)N3C(C(=O)O)=C(/C=C/CNS(=O)(=O)c4cccnc4)CS[C@H]23)c(Cl)s1 | 2 µg/mL (≈ 3.33 µM) | 4 µg/mL (≈ 6.67 µM) | 16 µg/mL (≈ 26.7 µM) | 32 µg/mL (≈ 53.3 µM) | ≤ 0.06 µg/mL | 16 µg/mL (≈ 26.7 µM) |  | 12 µM
CO/N=C(\C(=O)N[C@@H]1C(=O)N2C(C(=O)O)=C(/C=C/CNC(=O)c3cccnc3)CS[C@H]12)c1csc(N)n1 | 4 µg/mL (≈ 7.36 µM) | 8 µg/mL (≈ 14.7 µM) | > 32 µg/mL | > 32 µg/mL | ≤ 0.06 µg/mL | 0.25 µg/mL (≈ 0.46 µM) |  | > 500 µM
O=C(Cc1ccccc1)N[C@@H]1C(=O)N2C(C(=O)O)=C(/C=C/CNC(=O)c3cccnc3)CS[C@H]12 | ≤ 0.06 µg/mL |  | > 32 µg/mL | > 32 µg/mL | ≤ 0.06 µg/mL | > 32 µg/mL |  | 
CO/N=C(\C(=O)N[C@@H]1C(=O)N2C(C(=O)O)=C(/C=C/CNS(=O)(=O)c3cccnc3)CS[C@H]12)c1csc(N)n1 | 1 µg/mL (≈ 1.73 µM) | 2 µg/mL (≈ 3.45 µM) | > 32 µg/mL | > 32 µg/mL | ≤ 0.06 µg/mL | 1 µg/mL (≈ 1.73 µM) |  | 235 µM
CC1(C)S[C@@H]2[C@H](NC(=O)[C@H](N)c3ccc(O)cc3)C(=O)N2[C@H]1C(=O)O [AMOXICILLIN] | 0.25 µg/mL (≈ 0.684 µM) | 32 µg/mL (≈ 87.6 µM) | 32 µg/mL (≈ 87.6 µM) | > 32 µg/mL | ≤ 0.06 µg/mL | 8 µg/mL (≈ 21.9 µM) |  | 
CO/N=C(\C(=O)N[C@@H]1C(=O)N2C(C(=O)O)=C(/C=C/CNC(=O)C3CCCN3C)CS[C@H]12)c1csc(N)n1 (stereo partly specified) | 2 µg/mL (≈ 3.64 µM) | 8 µg/mL (≈ 14.6 µM) | > 32 µg/mL | > 32 µg/mL | ≤ 0.06 µg/mL | 1 µg/mL (≈ 1.82 µM) |  | > 500 µM
CC(=O)OCC1=C(C(=O)O)N2C(=O)[C@@H](NC(=O)Cc3cccs3)[C@H]2SC1 [CEPHALOTHIN] | 0.25 µg/mL (≈ 0.631 µM) | 0.5 µg/mL (≈ 1.26 µM) | > 32 µg/mL | > 32 µg/mL | 0.125 µg/mL (≈ 0.315 µM) | 8 µg/mL (≈ 20.2 µM) |  | 

Now from value to compound:

MIC (Staphylococcus aureus [1]) | MIC (Staphylococcus aureus [2]) | MIC (Staphylococcus aureus [3]) | MIC (Staphylococcus aureus [4]) | MIC (Streptococcus pneumoniae) | MIC (Escherichia coli) | MIC (Staphylococcus aureus [5]) | IC50 [6] | Structure (SMILES)
0.13 µg/mL (≈ 0.229 µM) | 1 µg/mL (≈ 1.76 µM) | 4 µg/mL (≈ 7.06 µM) | > 32 µg/mL | 0.13 µg/mL (≈ 0.229 µM) | > 32 µg/mL | 1 µg/mL |  | CN1CCCC1C(=O)NC/C=C/C1=C(C(=O)O)N2C(=O)[C@@H](NC(=O)CSc3ccc4ccccc4c3)[C@H]2SC1 (stereo partly specified)
≤ 0.06 µg/mL | 1 µg/mL (≈ 1.85 µM) | 4 µg/mL (≈ 7.4 µM) | 32 µg/mL (≈ 59.2 µM) | ≤ 0.06 µg/mL | > 32 µg/mL | 4 µg/mL | 50 µM | CN(C)CC(=O)NC/C=C/C1=C(C(=O)O)N2C(=O)[C@@H](NC(=O)CSc3ccc4ccccc4c3)[C@H]2SC1
≤ 0.06 µg/mL | 0.5 µg/mL (≈ 0.786 µM) | 1 µg/mL (≈ 1.57 µM) | 16 µg/mL (≈ 25.1 µM) | ≤ 0.06 µg/mL | > 32 µg/mL | 1 µg/mL | 2 µM | O=C(CSc1ccc2ccccc2c1)N[C@@H]1C(=O)N2C(C(=O)O)=C(/C=C/CNS(=O)(=O)c3csc(Cl)c3)CS[C@H]12
0.5 µg/mL (≈ 0.835 µM) | 1 µg/mL (≈ 1.67 µM) | 8 µg/mL (≈ 13.4 µM) | 16 µg/mL (≈ 26.7 µM) | 0.25 µg/mL (≈ 0.417 µM) | > 32 µg/mL |  | 6 µM | Nc1nc(/C(=N/O)C(=O)N[C@@H]2C(=O)N3C(C(=O)O)=C(/C=C/CNS(=O)(=O)c4ccccc4)CS[C@H]23)c(Cl)s1
≤ 0.06 µg/mL | 2 µg/mL (≈ 3.36 µM) | 1 µg/mL (≈ 1.68 µM) | 32 µg/mL (≈ 53.7 µM) | ≤ 0.06 µg/mL | > 32 µg/mL |  | 20 µM | O=C(CSc1ccc2ccccc2c1)N[C@@H]1C(=O)N2C(C(=O)O)=C(/C=C/CNS(=O)(=O)c3ccccc3)CS[C@H]12
0.13 µg/mL (≈ 0.235 µM) | 2 µg/mL (≈ 3.61 µM) | 32 µg/mL (≈ 57.8 µM) | > 32 µg/mL | ≤ 0.06 µg/mL | > 32 µg/mL |  |  | O=C(Cc1ccccc1)N[C@@H]1C(=O)N2C(C(=O)O)=C(/C=C/CNS(=O)(=O)c3csc(Cl)c3)CS[C@H]12
0.5 µg/mL (≈ 0.974 µM) | 16 µg/mL (≈ 31.2 µM) | > 32 µg/mL | > 32 µg/mL | 0.13 µg/mL (≈ 0.253 µM) | > 32 µg/mL |  |  | O=C(Cc1ccccc1)N[C@@H]1C(=O)N2C(C(=O)O)=C(/C=C/CNS(=O)(=O)c3ccccc3)CS[C@H]12
0.13 µg/mL (≈ 0.232 µM) | 1 µg/mL (≈ 1.78 µM) | 4 µg/mL (≈ 7.13 µM) | > 32 µg/mL | ≤ 0.06 µg/mL | > 32 µg/mL | 1 µg/mL | 31 µM | O=C(CSc1ccc2ccccc2c1)N[C@@H]1C(=O)N2C(C(=O)O)=C(/C=C/CNC(=O)c3cccnc3)CS[C@H]12
≤ 0.06 µg/mL | 2 µg/mL (≈ 3.65 µM) | 8 µg/mL (≈ 14.6 µM) | > 32 µg/mL | ≤ 0.06 µg/mL | > 32 µg/mL |  | 22 µM | CCS(=O)(=O)NC/C=C/C1=C(C(=O)O)N2C(=O)[C@@H](NC(=O)CSc3ccc4ccccc4c3)[C@H]2SC1
≤ 0.06 µg/mL | 0.5 µg/mL (≈ 0.955 µM) | 1 µg/mL (≈ 1.91 µM) | 16 µg/mL (≈ 30.6 µM) | ≤ 0.06 µg/mL | > 32 µg/mL |  |  | O=C(CSc1ccc2ccccc2c1)N[C@@H]1C(=O)N2C(C(=O)O)=C(/C=C/CNC(=O)C3CC3)CS[C@H]12
